Measurements taken from ChEMBL document CHEMBL1933002, “Development and characterization of improved β-lactone-based anti-virulence drugs targeting ClpP” (Bioorg Med Chem, 2012).
Calls of active or inactive are those of the source. No cut-off for these calls is given here.

Legend:
[1] = target: T1, ATP-dependent Clp protease proteolytic subunit (Staphylococcus aureus (strain NCTC 8325)) (UniProt Q2G036); test: Inhibition of recombinant Staphylococcus aureus NCTC 8325 peptidase activity of clpP expressed in Escherichia coli BL21 at 200 to 800 uM after 10 mins using SLY-AMC as substrate by fluorescence assay
T1 sequence (whole entry): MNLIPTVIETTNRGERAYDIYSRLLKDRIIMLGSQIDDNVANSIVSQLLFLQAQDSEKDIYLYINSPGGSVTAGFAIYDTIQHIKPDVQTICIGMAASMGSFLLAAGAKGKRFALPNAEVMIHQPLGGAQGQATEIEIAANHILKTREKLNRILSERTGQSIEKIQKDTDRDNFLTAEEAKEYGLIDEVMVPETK
How it was run: (§1)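 Recombinant S. aureus ClpP (Strep-tag purified from E. coli BL21), 2 µg, preincubated 10 min at room temperature with lactone or DMSO in 50 mM MES, 100 mM KCl, pH 7.0. SLY-AMC added at 0.2 mM final, 2% DMSO final. Fluorescence read at ex 340/em 450 nm. At least triplicates; EC50 from curve fitting.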

[2] = system: Staphylococcus aureus; test: Antivirulence activity against Staphylococcus aureus NCTC 8325-4 in sheep RBC assessed as inhibition of hemolysis in blood agar plate by measuring hemolysin level after overnight incubation by serial dilution agar plate assay; format: functional, organism-based
How it was run: (§2)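 S. aureus NCTC 8325 inoculated onto 5.5 mm card discs on 5% sheep blood agar plates, together with serial dilutions of β-lactone in DMSO, and incubated overnight at 37 °C. Hemolysis zones were measured and normalized to the DMSO control. Compound stocks were kept in DMSO at -20 °C.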

[3] = system: Staphylococcus aureus; test: Antivirulence activity against Staphylococcus aureus NCTC 8325 in sheep RBC assessed as inhibition of hemolysis in blood agar plate at 100 uM by measuring hemolysin level after overnight incubation by serial dilution agar plate assay
[4] = target: T1, ATP-dependent Clp protease proteolytic subunit (Staphylococcus aureus (strain NCTC 8325)); test: Inhibition of recombinant Staphylococcus aureus NCTC 8325 peptidase activity of clpP expressed in Escherichia coli BL21 at 10 to 40 uM after 10 mins using SLY-AMC as substrate by fluorescence assay; how it was run: as §1
[5] = target: T2, ATP-dependent Clp protease proteolytic subunit (Staphylococcus aureus (strain NCTC 8325), UniProt Q2G036); test: Inhibition of recombinant Staphylococcus aureus NCTC 8325 peptidase activity of clpP expressed in Escherichia coli BL21 after 10 mins using SLY-AMC as substrate by fluorescence assay; how it was run: as §1
T2 sequence (Q2G036 whole entry): T1 sequence (whole entry)

[6] = system: Staphylococcus aureus; test: Antivirulence activity against Staphylococcus aureus NCTC 8325-4 in sheep RBC assessed as inhibition of hemolysis in agar plate by measuring hemolysin level after overnight incubation by serial dilution agar plate assay; format: functional, organism-based; how it was run: as §2
[7] = system: Staphylococcus aureus; test: Growth inhibition of Staphylococcus aureus NCTC 8325 at 1 mM after 9 hrs; format: functional, organism-based
How it was run: (§3)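 Overnight cultures diluted 1:100 in LB (P. aeruginosa, E. coli) or BHB (S. aureus, S. epidermidis, E. faecalis). 100 µL treated with 1 µL of 100 mM lactone stock or DMSO control. Shaken in 96-well plates for 9 h at 37 °C, then OD600 read. Triplicates.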

[8] = system: Staphylococcus epidermidis; test: Growth inhibition of Staphylococcus epidermidis RP62A at 1 mM after 9 hrs; format: functional; how it was run: as §3
[9] = system: Pseudomonas aeruginosa; test: Growth inhibition of Pseudomonas aeruginosa PAO1 at 1 mM after 9 hrs; format: functional, organism-based; how it was run: as §3
[10] = system: Enterococcus faecalis; test: Growth inhibition of Enterococcus faecalis OG1RF at 1 mM after 9 hrs; format: functional; how it was run: as §3
[11] = system: Escherichia coli; test: Growth inhibition of Escherichia coli K-12 at 1 mM after 9 hrs; format: functional, organism-based; how it was run: as §3
[12] = Cytotoxicity against mouse NIH/3T3 cells assessed as cell viability at 200 to 1000 uM after 24 hrs by MTT assay; format: cell-based, NIH3T3; settings: read-out: Activity
How it was run: (§4)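 NIH3T3 cells in DMEM (4 mM glutamine) + 10% FCS, plated at 1.5×10^3/well and cultured 24 h to 30-40% confluence. Lactones diluted 1:100 from DMSO stocks into fresh medium; cells exposed 24 h. MTT (5 mg/ml stock) added for 2 h, cells lysed in DMSO, OD at 570 nm with 630 nm background subtraction.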

[13] = system: NIH3T3; test: Cytotoxicity against mouse NIH/3T3 cells assessed as cell viability up to 1 mM after 24 hrs by MTT assay; format: cell-based; settings: nih3t3, 24 h; how it was run: as §4
[14] = system: HaCaT; test: Cytotoxicity against human HaCaT cells assessed as cell viability after 24 hrs by MTT assay; format: cell-based
How it was run: (§5)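 MTT read-out after 24 h exposure. NIH3T3 grown in DMEM (4 mM glutamine) + 10% FCS and plated at 1.5×10^3/well; HaCat grown in calcium-free DMEM (2 mM glutamine) + 10% dialyzed FCS and plated at 4.5×10^3/well. Cells cultured 24 h to 30-40% confluence. Lactones diluted 1:100 from DMSO stocks into fresh medium. MTT added for 2 h, formazan dissolved in DMSO, OD 570 nm minus 630 nm.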

[15] = target: T1, ATP-dependent Clp protease proteolytic subunit (Staphylococcus aureus (strain NCTC 8325)); test: Displacement of U1P from clpP in live Staphylococcus aureus NCTC 8325 cells after 1 hr using rhodamine-azide by SDS PAGE fluorescence analysis
[16] = system: Staphylococcus aureus; test: Antivirulence activity against Staphylococcus aureus NCTC 8325-4 in sheep RBC assessed as inhibition of hemolysis in liquid medium by measuring hemolysin level after overnight incubation by spent culture supernatant assay
[17] = system: Staphylococcus aureus; test: Antivirulence activity against Staphylococcus aureus NCTC 8325-4 in sheep RBC assessed as inhibition of hemolysis in liquid medium by measuring hemolysin level at 100 uM after overnight incubation by spent culture supernatant assay relative to control
[18] = system: NIH3T3; test: Cytotoxicity against mouse NIH/3T3 cells assessed as cell viability after 24 hrs by MTT assay; format: cell-based; settings: NIH3T3, 24 h; how it was run: as §5

Compound	inhibition [1]	Activity [2]	Activity [3]	inhibition [4]	EC50 [5]	ED50 [6]	EC50 [14]	Activity [15]	EC50 [16]	further results
C=CCCCCCCC[C@H]1C(=O)O[C@@H]1CCCCCCCCCCCNC(=O)OC(C)(C)C (racemic)	inactive	inactive	inactive	–	–	–	–	–	–	–
CCCCCCCCCCCC[C@H]1C(=O)O[C@@H]1CCc1ccccc1 (racemic)	inactive	inactive	inactive	–	–	–	–	–	–	–
C=CCCCCCCC[C@H]1C(=O)O[C@@H]1CCc1ccccc1 (racemic)	–	–	–	30%	3.4 µM	7 nmol	91 µM	Active	11 µM	growth inhibition (GI) [7]: inactive; growth inhibition (GI) [8]: inactive; growth inhibition (GI) [9]: inactive; growth inhibition (GI) [10]: inactive; growth inhibition (GI) [11]: inactive; viability at 24 h, up to 1000 µM [12]: 80%; Activity [13]: Non-toxic
C=CCCCCCCCC[C@H]1OC(=O)[C@@H]1CCCCCCCCCNC(=O)OC(C)(C)C (racemic)	inactive	inactive	inactive	–	–	–	–	–	–	–
C=CCCCCCCC[C@H]1C(=O)O[C@@H]1CCCCCNC(=O)c1ccc(N(C)C)cc1 (racemic)	–	inactive	–	70%	5.4 µM	–	–	Active	–	inhibition at 100 µM [17]: 20%
C=CCCCCCCC[C@H]1C(=O)O[C@@H]1CCc1cccnc1 (racemic)	–	–	–	–	4.5 µM	15 nmol	75 µM	Active	43 µM	EC50 [18]: 50 µM
